Test results taken from ChEMBL document CHEMBL4196009, “Novel vitexin-inspired scaffold against leukemia” (Eur J Med Chem, 2018).
Active and inactive are the calls of the source. No cut-off for these calls is given here.

Columns and labels:
KOPN-8 [1] = assay: Induction of apoptosis in human KOPN8 cells assessed as effect on Mcl-1 level at 0.5 uM after 24 hrs by Western blot analysis relative to control; type: functional
SUP-B15 = assay: Antiproliferative activity against human SUP-B15 cells after 72 hrs by CelTiter-Glo assay; type: functional, cell-based; conditions: SUP-B15, 72 h
MDA-MB-231 [2] = assay: Cell cycle arrest in human MDA-MB-231 cells assessed as accumulation at G2/M phase at 5 uM after 24 hrs by propidium iodide staining-based flow cytometry (reference value: 9.38%); type: functional
BJ = assay: Antiproliferative activity against human BJ cells after 72 hrs by CelTiter-Glo assay; type: cell-based
[3] = biological target: T1, Retinoblastoma-associated protein (Homo sapiens) (UniProt P06400); assay: Inhibition of Rb phosphorylation in human KOPN8 cells assessed as ratio of phosphorylated Rb to total Rb levels at 0.5 uM after 24 hrs by Western blot analysis relative to control; type: cell-based
T1 sequence (whole entry): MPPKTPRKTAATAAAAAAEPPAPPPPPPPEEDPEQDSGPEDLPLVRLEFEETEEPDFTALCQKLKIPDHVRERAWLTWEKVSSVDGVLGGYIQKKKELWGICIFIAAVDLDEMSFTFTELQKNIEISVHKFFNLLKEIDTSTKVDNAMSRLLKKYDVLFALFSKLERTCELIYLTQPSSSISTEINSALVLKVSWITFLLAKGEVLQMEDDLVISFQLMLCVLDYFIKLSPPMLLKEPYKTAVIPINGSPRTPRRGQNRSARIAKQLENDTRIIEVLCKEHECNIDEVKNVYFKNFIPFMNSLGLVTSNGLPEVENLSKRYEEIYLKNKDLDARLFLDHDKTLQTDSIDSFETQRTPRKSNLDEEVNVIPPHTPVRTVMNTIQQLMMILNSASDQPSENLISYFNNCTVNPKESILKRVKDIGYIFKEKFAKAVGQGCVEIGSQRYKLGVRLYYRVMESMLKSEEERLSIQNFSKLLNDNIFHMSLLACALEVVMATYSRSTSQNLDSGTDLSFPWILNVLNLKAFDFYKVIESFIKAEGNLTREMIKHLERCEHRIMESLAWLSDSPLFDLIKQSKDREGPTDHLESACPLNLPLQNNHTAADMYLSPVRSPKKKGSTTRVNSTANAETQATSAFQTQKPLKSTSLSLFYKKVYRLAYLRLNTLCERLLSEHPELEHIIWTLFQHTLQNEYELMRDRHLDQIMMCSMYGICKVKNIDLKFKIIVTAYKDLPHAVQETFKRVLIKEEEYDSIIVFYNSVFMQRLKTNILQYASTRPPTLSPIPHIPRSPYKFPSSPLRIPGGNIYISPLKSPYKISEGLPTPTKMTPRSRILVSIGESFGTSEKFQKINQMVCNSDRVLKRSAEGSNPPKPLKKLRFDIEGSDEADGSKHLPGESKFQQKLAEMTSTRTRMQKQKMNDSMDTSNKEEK
In short: (§1)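 KOPN-8 cells were exposed to compound for 3 h and 24 h, with or without N-acetylcysteine added to a parallel set as antioxidant. Lysates were analysed by Western blot for cleaved PARP, Mcl-1, Ser-2-phosphorylated RNAPII CTD, cMyc, total Rb and pRb. Signals were compared against controls for dose-dependent change.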

KOPN-8 [4] = assay: Effect on c-Myc expression in human KOPN8 cells at 0.5 uM pre-treated with NAC for 1 hr and measured after 3 hrs by Western blot analysis relative to control; type: functional
Homo sapiens [5] = species on record: Homo sapiens; assay: Inhibition of RNA polymerase 2 C-terminal domain phosphorylation at Ser2 residue in human KOPN8 cells at 0.5 uM pre-treated with NAC for 1 hr and measured after 24 hrs by Western blot analysis relative to control; type: cell-based; in short: as §1
[6] = biological target: T1, Retinoblastoma-associated protein (Homo sapiens); assay: Inhibition of Rb phosphorylation in human KOPN8 cells assessed as ratio of phosphorylated Rb to total Rb levels at 0.5 uM after 3 hrs by Western blot analysis relative to control; type: cell-based
In short: (§2)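 KOPN-8 pre-B ALL cells were treated for 3 h and 24 h, with or without N-acetyl cysteine added to a parallel set of cells as an antioxidant/ROS quencher. Lysates were analysed by Western blot for phosphorylated Rb and total Rb. The same blots also probed PARP cleavage, Mcl-1, Ser-2-phosphorylated RNAPII CTD and cMyc.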

KOPN-8 [7] = assay: Effect on c-Myc expression in human KOPN8 cells at 0.5 uM after 24 hrs by Western blot analysis relative to control; type: functional
KOPN-8 [8] = assay: Antiproliferative activity against human KOPN8 cells after 72 hrs by CelTiter-Glo assay; type: functional, cell-based; conditions: KOPN-8, 72 h
MDA-MB-231 [9] = assay: Cell cycle arrest in human MDA-MB-231 cells assessed as accumulation at G0/G1 phase at 5 uM after 24 hrs by propidium iodide staining-based flow cytometry (reference value: 70.47%); type: functional
KOPN-8 [10] = assay: Effect on c-Myc expression in human KOPN8 cells at 0.5 uM pre-treated with NAC for 1 hr and measured after 24 hrs by Western blot analysis relative to control; type: functional
KOPN-8 [11] = assay: Induction of apoptosis in human KOPN8 cells assessed as upregulation of cleaved PARP level at 0.5 uM pre-treated with NAC for 1 hr and measured after 3 to 24 hrs by Western blot analysis; type: functional, cell-based; in short: as §1
KOPN-8 [12] = assay: Effect on c-Myc expression in human KOPN8 cells at 0.5 uM after 3 hrs by Western blot analysis relative to control; type: functional
KOPN-8 [13] = assay: Induction of apoptosis in human KOPN8 cells assessed as effect on Mcl-1 level at 0.5 uM after 3 hrs by Western blot analysis relative to control; type: functional
Homo sapiens [14] = species on record: Homo sapiens; assay: Inhibition of RNA polymerase 2 C-terminal domain phosphorylation at Ser2 residue in human KOPN8 cells at 0.5 uM pre-treated with NAC for 1 hr and measured after 3 hrs by Western blot analysis relative to control; type: cell-based; in short: as §1
KOPN-8 [15] = assay: Induction of apoptosis in human KOPN8 cells assessed as effect on Mcl-1 level at 0.5 uM pre-treated with NAC for 1 hr and measured after 3 hrs by Western blot analysis relative to control; type: functional
HepG2 = assay: Antiproliferative activity against human HepG2 cells after 72 hrs by CelTiter-Glo assay; type: functional, cell-based; conditions: HepG2, 72 h
Homo sapiens [16] = species on record: Homo sapiens; assay: Inhibition of RNA polymerase 2 C-terminal domain phosphorylation at Ser2 residue in human KOPN8 cells at 0.5 uM after 24 hrs by Western blot analysis; type: cell-based; in short: as §1
Homo sapiens [17] = species on record: Homo sapiens; assay: Inhibition of RNA polymerase 2 C-terminal domain phosphorylation at Ser2 residue in human KOPN8 cells at 0.5 uM after 3 hrs by Western blot analysis relative to control; type: cell-based; in short: as §1
SEM cells = assay: Antiproliferative activity against human SEM cells after 72 hrs by CelTiter-Glo assay; type: functional, cell-based
[18] = biological target: T1, Retinoblastoma-associated protein (Homo sapiens); assay: Inhibition of Rb phosphorylation in human KOPN8 cells assessed as ratio of phosphorylated Rb to total Rb levels at 0.5 uM pre-treated with NAC for 1 hr and measured after 3 hrs by Western blot analysis relative to control; type: cell-based; in short: as §2
UoC-B1 = assay: Antiproliferative activity against human UOCB1 cells after 72 hrs by CelTiter-Glo assay; type: functional, cell-based; conditions: UoC-B1, 72 h
KOPN-8 [19] = assay: Induction of apoptosis in human KOPN8 cells assessed as effect on Mcl-1 level at 0.5 uM pre-treated with NAC for 1 hr and measured after 24 hrs by Western blot analysis relative to control; type: functional
KOPN-8 [20] = assay: Induction of apoptosis in human KOPN8 cells assessed as upregulation of cleaved PARP level at 0.5 uM after 3 to 24 hrs by Western blot analysis; type: functional, cell-based; in short: as §1
MDA-MB-231 [21] = assay: Cell cycle arrest in human MDA-MB-231 cells assessed as accumulation at S phase at 5 uM after 24 hrs by propidium iodide staining-based flow cytometry (reference value: 20.15%); type: functional
[22] = biological target: T1, Retinoblastoma-associated protein (Homo sapiens); assay: Inhibition of Rb phosphorylation in human KOPN8 cells assessed as ratio of phosphorylated Rb to total Rb levels at 0.5 uM pre-treated with NAC for 1 hr and measured after 24 hrs by Western blot analysis relative to control; type: cell-based; in short: as §2

`CN1CC[C@H](c2c(O)cc(O)c3c(=O)cc(-c4ccccc4Cl)oc23)[C@H](O)C1` [ALVOCIDIB] was tested, and the “fold change (FC)” value (KOPN-8 [1]) was 0, the EC50 (SUP-B15) was greater than 86200 nM and the Activity (MDA-MB-231 [2]) was 16.47%. For the same molecule, the EC50 (BJ) was greater than 86200 nM, the fold change (FC) [3] was 1 and the “fold change (FC)” value (KOPN-8 [4]) was 0.2. The fold change (FC) (Homo sapiens [5]) was 0, the fold change (FC) [6] was 0.9 and the “fold change (FC)” value (KOPN-8 [7]) was 0. The EC50 (KOPN-8 [8]) was 193 nM, the Activity (MDA-MB-231 [9]) was 66.03% and the “fold change (FC)” value (KOPN-8 [10]) was 0. For the same molecule, the Activity (KOPN-8 [11]) was “Active”, the “fold change (FC)” value (KOPN-8 [12]) was 0.2 and the “fold change (FC)” value (KOPN-8 [13]) was 0.2. For the same molecule, the fold change (FC) (Homo sapiens [14]) was 0.6, the “fold change (FC)” value (KOPN-8 [15]) was 0.2 and the EC50 (HepG2) was 146 nM. The fold change (FC) (Homo sapiens [16]) was 0, the fold change (FC) (Homo sapiens [17]) was 0.4 and the EC50 (SEM cells) was 204 nM. The fold change (FC) [18] was 1.1, the EC50 (UoC-B1) was 208 nM and the “fold change (FC)” value (KOPN-8 [19]) was 0. For the same molecule, the Activity (KOPN-8 [20]) was “Active”, the Activity (MDA-MB-231 [21]) was 17.5% and the fold change (FC) [22] was 1.1.
